# Laboratory results taken from ChEMBL document CHEMBL1811853, “Design and evaluation of 3-aminopyrazolopyridinone kinase inhibitors inspired by the natural product indirubin” (Bioorg Med Chem, 2011).
# Legend:
# [1] = molecular target: T1, Aurora kinase A (Homo sapiens) (UniProt O14965); assay: Inhibition of AurA at 30 uM by microfluidic mobility shift assay
# T1 sequence (whole entry): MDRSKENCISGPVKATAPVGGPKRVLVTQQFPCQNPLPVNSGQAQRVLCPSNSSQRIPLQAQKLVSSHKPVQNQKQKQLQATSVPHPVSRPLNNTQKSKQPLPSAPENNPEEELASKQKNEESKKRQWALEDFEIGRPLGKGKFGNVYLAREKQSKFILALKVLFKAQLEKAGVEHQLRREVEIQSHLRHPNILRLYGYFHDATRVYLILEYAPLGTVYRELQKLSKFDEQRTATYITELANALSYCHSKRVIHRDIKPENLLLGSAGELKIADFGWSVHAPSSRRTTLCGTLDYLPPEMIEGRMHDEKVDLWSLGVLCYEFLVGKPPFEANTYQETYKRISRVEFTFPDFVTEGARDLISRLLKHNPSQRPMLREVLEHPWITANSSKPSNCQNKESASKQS
# How it was run: (§1)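 Single-concentration screen, singlicate, 30 uM final (diluted from 1 mM DMSO solutions), fluorescently tagged peptide substrate appropriate to each kinase, ATP at apparent Km for each protein. Phosphorylated and unphosphorylated peptides separated electrophoretically; conversion is the phosphorylated peak area over the sum of both peaks. No-inhibitor and no-ATP controls; H89 reference on each plate.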
# [2] = molecular target: T2, Protein kinase C zeta type (Homo sapiens) (UniProt Q05513); assay: Inhibition of PKCz at 30 uM by microfluidic mobility shift assay; how it was run: as §1
# T2 sequence (whole entry): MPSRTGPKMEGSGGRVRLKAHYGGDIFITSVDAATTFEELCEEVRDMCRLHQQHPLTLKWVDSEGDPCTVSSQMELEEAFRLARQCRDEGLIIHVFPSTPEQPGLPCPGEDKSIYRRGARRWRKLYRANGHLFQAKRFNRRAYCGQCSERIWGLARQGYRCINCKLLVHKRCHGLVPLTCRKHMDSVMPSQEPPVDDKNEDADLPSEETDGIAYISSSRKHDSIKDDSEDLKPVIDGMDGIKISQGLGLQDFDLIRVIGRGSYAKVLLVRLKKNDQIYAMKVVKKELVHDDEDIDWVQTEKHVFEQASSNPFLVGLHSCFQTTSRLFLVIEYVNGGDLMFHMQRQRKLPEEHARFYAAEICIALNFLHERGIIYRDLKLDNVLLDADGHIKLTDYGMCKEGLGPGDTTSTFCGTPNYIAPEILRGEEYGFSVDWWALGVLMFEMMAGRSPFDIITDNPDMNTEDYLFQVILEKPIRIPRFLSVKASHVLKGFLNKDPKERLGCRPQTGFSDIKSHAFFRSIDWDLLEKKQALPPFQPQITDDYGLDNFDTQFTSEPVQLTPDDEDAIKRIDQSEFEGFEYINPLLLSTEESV
# [3] = molecular target: T3, Serine/threonine-protein kinase Chk2 (Homo sapiens, UniProt O96017); assay: Inhibition of CHK2 at 30 uM by microfluidic mobility shift assay; how it was run: as §1
# [4] = molecular target: Glycogen synthase kinase-3 beta (Homo sapiens) (UniProt P49841); assay: Inhibition of GSK3B at 30 uM by microfluidic mobility shift assay; how it was run: as §1
# [5] = molecular target: Insulin receptor (Homo sapiens) (UniProt P06213); assay: Inhibition of INSR at 30 uM by microfluidic mobility shift assay; how it was run: as §1
# [6] = Aqueous solubility of the compound by HPLC analysis; assay type: physicochemical; details: water
# How it was run: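 Solubility determined by HPLC measurement of the concentration in saturated aqueous solutions of the compounds.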
# [7] = molecular target: MAP kinase-activated protein kinase 2 (Homo sapiens, UniProt P49137); assay: Inhibition of MAPKAPK2 by microfluidic mobility shift assay
# How it was run: (§2)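 IC50 determined in the mobility shift format: a fluorescently tagged peptide substrate appropriate to each kinase, ATP at its apparent Km for each protein, and electrophoretic separation of phospho and unphosphorylated peptide. Percent conversion is the ratio of the phosphopeptide peak area to the total peak area. Controls were no inhibitor and no ATP.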
# Aurora kinase A = Aurora kinase A (Homo sapiens, UniProt O14965); assay: Inhibition of AurA by microfluidic mobility shift assay; how it was run: as §2
# [8] = molecular target: Casein kinase I isoform delta (Homo sapiens, UniProt P48730); assay: Inhibition of CK1delta by microfluidic mobility shift assay; how it was run: as §2
# [9] = molecular target: Serine/threonine-protein kinase Chk1 (Homo sapiens, UniProt O14757); assay: Inhibition of CHK1 by microfluidic mobility shift assay; how it was run: as §2
# [10] = molecular target: Tyrosine-protein kinase ABL1 (Homo sapiens, UniProt P00519); assay: Inhibition of ABL by microfluidic mobility shift assay; how it was run: as §2
# [11] = molecular target: Tyrosine-protein kinase Fyn (Homo sapiens, UniProt P06241); assay: Inhibition of FYN by microfluidic mobility shift assay; how it was run: as §2
# [12] = molecular target: Tyrosine-protein kinase Lyn (Homo sapiens, UniProt P07948); assay: Inhibition of LYN by microfluidic mobility shift assay; how it was run: as §2
# [13] = molecular target: T3, Serine/threonine-protein kinase Chk2; assay: Inhibition of CHK2 by microfluidic mobility shift assay; how it was run: as §2
# [14] = molecular target: Tyrosine-protein kinase Lck (Homo sapiens, UniProt P06239); assay: Inhibition of LCK by microfluidic mobility shift assay; how it was run: as §2
# [15] = molecular target: Proto-oncogene tyrosine-protein kinase Src (Homo sapiens, UniProt P12931); assay: Inhibition of SRC by microfluidic mobility shift assay; how it was run: as §2
# [16] = Inhibition of PKA by microfluidic mobility shift assay; how it was run: as §2
# Sequence of Insulin receptor (Homo sapiens) (P06213 28-758 limits assumed): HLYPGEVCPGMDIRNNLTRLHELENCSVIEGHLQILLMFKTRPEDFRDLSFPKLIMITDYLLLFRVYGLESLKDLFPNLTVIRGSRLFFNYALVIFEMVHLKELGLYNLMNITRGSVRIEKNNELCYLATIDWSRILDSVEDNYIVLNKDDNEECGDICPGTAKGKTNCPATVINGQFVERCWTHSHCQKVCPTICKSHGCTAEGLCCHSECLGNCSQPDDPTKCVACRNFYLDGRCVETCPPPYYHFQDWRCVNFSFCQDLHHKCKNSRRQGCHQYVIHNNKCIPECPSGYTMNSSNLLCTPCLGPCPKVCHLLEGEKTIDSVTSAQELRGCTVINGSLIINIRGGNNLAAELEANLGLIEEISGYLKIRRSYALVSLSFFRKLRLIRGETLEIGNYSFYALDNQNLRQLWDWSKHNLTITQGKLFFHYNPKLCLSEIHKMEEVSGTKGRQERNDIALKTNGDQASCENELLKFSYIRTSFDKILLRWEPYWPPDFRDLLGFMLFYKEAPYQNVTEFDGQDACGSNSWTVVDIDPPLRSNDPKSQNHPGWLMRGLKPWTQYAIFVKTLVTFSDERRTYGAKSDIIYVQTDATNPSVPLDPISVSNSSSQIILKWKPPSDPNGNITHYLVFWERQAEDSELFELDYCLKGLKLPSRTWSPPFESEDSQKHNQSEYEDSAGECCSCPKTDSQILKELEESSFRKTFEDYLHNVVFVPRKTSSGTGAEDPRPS
# Sequence of Insulin receptor (Homo sapiens) (P06213 763-1382 limits assumed): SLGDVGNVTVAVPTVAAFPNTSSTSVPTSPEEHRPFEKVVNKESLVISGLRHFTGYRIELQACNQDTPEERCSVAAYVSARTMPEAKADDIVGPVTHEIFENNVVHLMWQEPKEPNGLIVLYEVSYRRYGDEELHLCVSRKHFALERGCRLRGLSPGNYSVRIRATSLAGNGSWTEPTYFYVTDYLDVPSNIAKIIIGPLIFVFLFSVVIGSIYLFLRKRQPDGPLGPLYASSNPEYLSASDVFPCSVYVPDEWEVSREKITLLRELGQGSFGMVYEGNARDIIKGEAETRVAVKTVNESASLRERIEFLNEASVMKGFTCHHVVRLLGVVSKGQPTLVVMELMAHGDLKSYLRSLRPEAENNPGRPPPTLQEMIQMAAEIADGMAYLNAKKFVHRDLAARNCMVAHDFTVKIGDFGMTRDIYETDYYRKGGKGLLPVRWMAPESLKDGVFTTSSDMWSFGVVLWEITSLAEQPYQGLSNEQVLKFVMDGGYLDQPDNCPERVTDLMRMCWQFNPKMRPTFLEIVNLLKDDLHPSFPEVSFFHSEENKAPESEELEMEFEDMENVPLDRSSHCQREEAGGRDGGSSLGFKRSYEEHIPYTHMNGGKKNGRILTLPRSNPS
# Sequence of Glycogen synthase kinase-3 beta (Homo sapiens) (P49841 whole entry, looked up): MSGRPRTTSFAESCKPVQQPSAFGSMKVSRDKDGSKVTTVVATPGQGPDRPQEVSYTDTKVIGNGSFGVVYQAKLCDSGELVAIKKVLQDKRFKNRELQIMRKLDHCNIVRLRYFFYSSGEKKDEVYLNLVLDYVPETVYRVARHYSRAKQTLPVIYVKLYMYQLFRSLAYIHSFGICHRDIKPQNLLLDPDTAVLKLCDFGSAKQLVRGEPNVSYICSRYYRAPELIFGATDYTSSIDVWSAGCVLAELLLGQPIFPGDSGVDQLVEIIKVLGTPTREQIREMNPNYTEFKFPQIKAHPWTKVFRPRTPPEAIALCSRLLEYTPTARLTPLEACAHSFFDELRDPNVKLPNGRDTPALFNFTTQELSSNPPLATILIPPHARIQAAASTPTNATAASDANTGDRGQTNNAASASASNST
# T3 sequence (O96017 whole entry): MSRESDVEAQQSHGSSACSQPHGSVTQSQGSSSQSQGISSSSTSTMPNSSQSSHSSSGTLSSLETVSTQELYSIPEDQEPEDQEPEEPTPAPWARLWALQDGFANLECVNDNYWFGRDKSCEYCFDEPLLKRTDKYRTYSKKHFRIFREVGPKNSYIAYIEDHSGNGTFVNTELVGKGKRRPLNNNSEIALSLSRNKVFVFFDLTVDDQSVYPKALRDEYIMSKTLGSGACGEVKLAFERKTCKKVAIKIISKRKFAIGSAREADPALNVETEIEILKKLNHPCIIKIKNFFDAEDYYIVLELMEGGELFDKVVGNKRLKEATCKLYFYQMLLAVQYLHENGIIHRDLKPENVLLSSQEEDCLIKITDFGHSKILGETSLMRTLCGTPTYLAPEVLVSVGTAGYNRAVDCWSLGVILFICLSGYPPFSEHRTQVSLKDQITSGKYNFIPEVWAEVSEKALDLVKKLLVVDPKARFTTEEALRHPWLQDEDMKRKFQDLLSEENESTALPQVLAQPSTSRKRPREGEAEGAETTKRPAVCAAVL
# Sequence of MAP kinase-activated protein kinase 2 (P49137 whole entry): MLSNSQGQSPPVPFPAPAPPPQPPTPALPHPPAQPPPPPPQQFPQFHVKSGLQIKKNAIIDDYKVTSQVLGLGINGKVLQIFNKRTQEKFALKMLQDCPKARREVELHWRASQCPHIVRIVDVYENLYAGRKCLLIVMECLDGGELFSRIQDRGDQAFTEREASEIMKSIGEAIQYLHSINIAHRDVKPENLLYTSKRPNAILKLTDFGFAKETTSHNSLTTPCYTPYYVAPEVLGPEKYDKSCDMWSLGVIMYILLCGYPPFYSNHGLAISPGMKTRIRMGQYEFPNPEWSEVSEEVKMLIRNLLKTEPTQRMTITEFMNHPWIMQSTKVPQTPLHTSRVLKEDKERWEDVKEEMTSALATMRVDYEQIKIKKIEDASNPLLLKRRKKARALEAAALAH
# Sequence of Tyrosine-protein kinase Lyn (P07948 whole entry): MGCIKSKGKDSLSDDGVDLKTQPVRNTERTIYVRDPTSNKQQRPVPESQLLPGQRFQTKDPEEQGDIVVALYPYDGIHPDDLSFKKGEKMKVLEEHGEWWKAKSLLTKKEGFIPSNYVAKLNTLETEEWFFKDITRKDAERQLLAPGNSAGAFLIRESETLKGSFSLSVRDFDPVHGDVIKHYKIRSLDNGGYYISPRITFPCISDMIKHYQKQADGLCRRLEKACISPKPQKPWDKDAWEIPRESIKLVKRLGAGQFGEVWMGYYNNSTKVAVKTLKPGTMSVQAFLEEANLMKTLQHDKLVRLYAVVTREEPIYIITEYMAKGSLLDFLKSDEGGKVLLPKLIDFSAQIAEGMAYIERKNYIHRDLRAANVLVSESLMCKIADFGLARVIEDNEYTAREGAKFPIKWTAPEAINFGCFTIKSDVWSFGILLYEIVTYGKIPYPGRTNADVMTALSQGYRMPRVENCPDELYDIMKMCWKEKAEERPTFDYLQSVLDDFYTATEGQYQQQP
# Sequence of Tyrosine-protein kinase Fyn (P06241 whole entry): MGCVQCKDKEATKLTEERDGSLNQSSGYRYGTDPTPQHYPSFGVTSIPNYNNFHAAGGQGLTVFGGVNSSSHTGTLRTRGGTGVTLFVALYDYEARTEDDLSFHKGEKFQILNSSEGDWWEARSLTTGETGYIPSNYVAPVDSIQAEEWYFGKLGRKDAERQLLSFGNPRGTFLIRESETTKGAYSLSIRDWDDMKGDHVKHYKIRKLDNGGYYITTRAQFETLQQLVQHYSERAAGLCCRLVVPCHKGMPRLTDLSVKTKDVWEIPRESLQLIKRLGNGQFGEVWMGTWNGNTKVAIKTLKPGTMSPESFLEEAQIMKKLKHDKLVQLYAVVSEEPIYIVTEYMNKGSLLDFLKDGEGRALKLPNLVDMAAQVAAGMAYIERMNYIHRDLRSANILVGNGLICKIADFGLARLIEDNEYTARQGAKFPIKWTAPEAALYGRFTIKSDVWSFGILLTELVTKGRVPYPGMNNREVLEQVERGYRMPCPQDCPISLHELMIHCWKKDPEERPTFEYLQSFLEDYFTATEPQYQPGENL
# Sequence of Serine/threonine-protein kinase Chk1 (O14757 whole entry): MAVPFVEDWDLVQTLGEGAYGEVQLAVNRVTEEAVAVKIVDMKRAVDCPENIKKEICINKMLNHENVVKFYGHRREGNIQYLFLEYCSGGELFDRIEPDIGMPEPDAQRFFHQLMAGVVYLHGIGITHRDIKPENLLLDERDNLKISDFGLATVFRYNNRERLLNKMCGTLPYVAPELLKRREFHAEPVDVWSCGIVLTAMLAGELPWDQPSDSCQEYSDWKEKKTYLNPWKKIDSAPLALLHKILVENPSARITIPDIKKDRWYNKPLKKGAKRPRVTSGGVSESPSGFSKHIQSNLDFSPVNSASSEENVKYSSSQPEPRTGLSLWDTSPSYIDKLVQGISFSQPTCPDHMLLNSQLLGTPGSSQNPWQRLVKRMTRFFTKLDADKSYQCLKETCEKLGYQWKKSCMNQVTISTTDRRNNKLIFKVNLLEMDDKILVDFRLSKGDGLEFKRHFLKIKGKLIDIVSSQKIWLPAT
# Sequence of Proto-oncogene tyrosine-protein kinase Src (P12931 2-536 limits assumed): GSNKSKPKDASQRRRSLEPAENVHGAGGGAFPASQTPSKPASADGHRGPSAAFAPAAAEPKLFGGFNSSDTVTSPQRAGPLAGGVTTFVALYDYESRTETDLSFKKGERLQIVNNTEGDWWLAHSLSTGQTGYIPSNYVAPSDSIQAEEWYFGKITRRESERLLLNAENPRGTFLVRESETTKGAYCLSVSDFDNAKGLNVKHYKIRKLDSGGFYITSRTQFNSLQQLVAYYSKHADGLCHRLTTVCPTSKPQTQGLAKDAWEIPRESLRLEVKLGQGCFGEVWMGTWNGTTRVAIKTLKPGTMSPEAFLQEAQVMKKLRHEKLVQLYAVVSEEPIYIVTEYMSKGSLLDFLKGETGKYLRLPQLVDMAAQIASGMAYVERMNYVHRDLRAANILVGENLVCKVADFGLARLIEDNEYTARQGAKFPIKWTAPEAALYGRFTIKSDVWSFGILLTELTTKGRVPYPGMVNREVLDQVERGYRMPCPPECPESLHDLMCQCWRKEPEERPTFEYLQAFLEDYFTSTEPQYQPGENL
Structure (SMILES),inhibition [1],inhibition [2],inhibition [3],inhibition [4],inhibition [5],other results
Nc1n[nH]c2cc(-c3cccnc3)[nH]c(=O)c12,42%,1%,27%,71%,7%,–
Cc1cc2c(c(N)nn2C)c(N2CC[C@H](O)C2)n1,0%,19%,-2%,-6%,-2%,–
Cn1nc2c3c(nc(-c4ccccc4)cc31)NCC(=O)N2,20%,5%,5%,14%,2%,–
Nc1n[nH]c2cc(-c3ccncc3)[nH]c(=O)c12,43%,10%,34%,95%,9%,–
Cc1cc2[nH]nc(N)c2c(=O)[nH]1,23%,10%,27%,18%,-2%,solubility [6]: 1640 µg/mL
Cc1cc2[nH]nc(N)c2c(N2CCCCC2)n1,84%,43%,33%,55%,9%,solubility [6]: 794 µg/mL
Cn1nc(N)c2c(=O)[nH]c(-c3ccccn3)cc21,7%,0%,25%,46%,16%,–
Cc1cc2c(c(NS(C)(=O)=O)nn2C)c(=O)[nH]1,-8%,27%,-1%,13%,-6%,–
COc1ccc(-c2c(C)[nH]c(=O)c3c(N)nn(C)c23)cc1,31%,10%,18%,58%,2%,–
Nc1n[nH]c2c3c([nH]c(=O)c12)CCCC3,12%,-5%,7%,23%,-3%,–
COCCNc1nc(C)cc2c1c(N)nn2C,15%,-10%,-2%,1%,0%,–
COC(=O)CCc1c(C)[nH]c(=O)c2c(N)nn(C)c12,9%,14%,-1%,17%,3%,solubility [6]: 469 µg/mL
Cc1cc2c(c(N)nn2C)c(=O)[nH]1,4%,0%,3%,1%,3%,solubility [6]: 1220 µg/mL
CC(C)(C)c1cc2nn(-c3ccccc3)c(N)c2c(=O)[nH]1,9%,-1%,5%,31%,4%,–
Cc1nc(N)c2c(=O)[nH]c(C)cc2n1,3%,3%,5%,52%,3%,–
COc1ccccc1-c1cc2nn(-c3ccccc3)c(N)c2c(=O)[nH]1,7%,4%,16%,3%,-2%,–
Nc1c2c(=O)[nH]c(-c3ccccc3)cc2nn1-c1ccccn1,37%,-3%,18%,41%,5%,–
Nc1n[nH]c2cc(-c3ccccn3)[nH]c(=O)c12,38%,3%,47%,60%,34%,–
Cc1cc2nc(N)nc(N)c2c(=O)[nH]1,10%,8%,16%,36%,0%,–
COc1ccc(-c2cc3nn(-c4ccccc4)c(N)c3c(=O)[nH]2)cc1,10%,0%,-3%,14%,0%,–
COc1cccc(-c2cc3[nH]nc(N)c3c(=O)[nH]2)c1,49%,-1%,52%,58%,20%,–
COCCNc1nc(-c2ccccc2)cc2c1c(N)nn2C,10%,20%,8%,3%,1%,–

# The next lines start with results.
inhibition [1],inhibition [2],inhibition [3],inhibition [4],inhibition [5],Structure (SMILES),other results
10%,19%,2%,2%,-5%,Cc1cc2c(c(NC(=O)Nc3ccccc3)nn2C)c(=O)[nH]1,solubility [6]: < 1 µg/mL
66%,23%,18%,12%,8%,CN1CCN(c2ccc(-c3cc4nn(-c5ccccc5)c(N)c4c(=O)[nH]3)cc2)CC1,–
-9%,21%,6%,0%,2%,COc1ccc(S(=O)(=O)Nc2nn(C)c3cc(C)[nH]c(=O)c23)c(OC)c1,–
14%,6%,16%,66%,2%,Cn1nc(N)c2c(=O)[nH]c(-c3ccccc3)cc21,solubility [6]: 76 µg/mL
15%,6%,3%,-3%,2%,CC(=O)Nc1nn(C)c2cc(-c3ccc(N4CCN(C)CC4)cc3)[nH]c(=O)c12,–
17%,6%,31%,61%,6%,COc1cccc(-c2cc3c(c(N)nn3C)c(=O)[nH]2)c1,–
33%,-3%,16%,81%,5%,COc1ccc(-c2cc3c(c(N)nn3C)c(=O)[nH]2)cc1,–
51%,-2%,38%,41%,6%,Nc1n[nH]c2cc(-c3ccc(N4CCOCC4)cc3)[nH]c(=O)c12,–
2%,28%,4%,17%,5%,CC(=O)Nc1nn(C)c2cc(-c3ccccc3)[nH]c(=O)c12,solubility [6]: 79 µg/mL
52%,7%,53%,45%,9%,CN1CCN(c2ccc(-c3cc4c(c(N)nn4C)c(=O)[nH]3)cc2)CC1,solubility [6]: 55 µg/mL; IC50 [7]: 35 µM; IC50 (Aurora kinase A): 33 µM; IC50 [8]: 39 µM; IC50 [9]: 24 µM; IC50 [10]: 7.8 µM; IC50 [11]: 17 µM; IC50 [12]: 14 µM; IC50 [13]: 34 µM; IC50 [14]: 18 µM; IC50 [15]: 7.7 µM; IC50 [16]: 5.2 µM
51%,35%,68%,42%,17%,CN1CCN(c2ccc(-c3cc4[nH]nc(N)c4c(=O)[nH]3)cc2)CC1,–
49%,7%,43%,78%,6%,COc1ccc(-c2cc3[nH]nc(N)c3c(=O)[nH]2)cc1,–
